In article PMC7598728 (Biochemistry, 2020):

How the values were obtained:
[1] = system: Zika strain MR766 (infectivity in Vero cells); assay: TCID50 end point dilution infectivity assay; format: cell-based, Zika virus; settings: tested at 25 μM; activity cutoff <0.6
Outline: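 End-point dilution: Vero cells were seeded at 2 × 10^4 cells/well. The next day, medium was replaced with serial dilutions of ZIKV, untreated or pretreated 1 h at 37 °C with the test compound or controls. After 6 days at 37 °C, cells were fixed in 3.7% formaldehyde and stained with crystal violet. Wells were scored for CPE, and TCID50 was calculated by the Reed and Muench method.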

[2] = system: Zika strain MR766 (ZIKV-induced cell killing of Vero cells); assay: Cell viability assay in the presence of virus; format: cell-based, Zika virus; settings: tested at 25 μM; values over 1 signify inhibition of ZIKV-induced cell killing
Outline: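 Vero cells (DMEM, 10% heat-inactivated FBS, 37 °C, 5% CO2) were seeded at 1 × 10^4 cells/well. The next day they were infected with ZIKV that had been pretreated 1 h at 37 °C with the DMSO-dissolved test compound or controls. After 3 days, viability was read by CellTiter-Fluor fluorescence and normalized to infected cells. Run in triplicate.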

Vero cells = assay: Compound cytotoxicity; format: cell-based; settings: 25 μM, no virus, 3 days, triplicate, values <1 = cytotoxic
Outline: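 Vero cells seeded at 1 × 10^4 cells/well were exposed the next day, with no virus, to the DMSO-dissolved test compound. Handling matched the infected viability assay, including the 1 h 37 °C compound pre-incubation step. Viability was read by CellTiter-Fluor after 3 days.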

[3] = system: Zika-induced caspase 3/7 activity in Vero cells; assay: Caspase activity assay; format: cell-based, Zika virus; settings: tested at 25 μM; relative to virus alone or virus with DMSO
Outline: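 ZIKV MR766 was pre-incubated with the DMSO-dissolved test compound or controls for 1 h at 37 °C, then added to Vero cells seeded at 1 × 10^4 cells/well the previous day (medium removed). Cells were incubated 3 days, viability read first (CellTiter-Fluor), then caspase 3/7 luminescence (Caspase-Glo 3/7). Run in triplicate.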

Row | Compound | TCID50 infectivity [1] | cell viability (normalized to ZIKV-infected cells) [2] | compound cytotoxicity (Vero cells) | caspase activity [3]
1 | C#C[C@@]1(O)[C@H](O)[C@@H](CO)O[C@H]1n1ccc2c(N)ncnc21 [NITD008] | < 0.6 | > 1.0 | some cytotoxicity | suppressed caspase activity
2 | C[C@H](NC(=O)C(=O)Nc1ccccc1C(C)(C)C)C(=O)N[C@@H](CC(=O)O)C(=O)COc1c(F)c(F)cc(F)c1F [emricasan] |  |  |  | suppressed caspase activity
